Source: ChEMBL document CHEMBL5653631, “A Potent and Selective ULK1 Inhibitor Suppresses Autophagy and Sensitizes Cancer Cells to Nutrient Stress” (iScience, 2018)

Tests used:
[1] = target: Homeodomain-interacting protein kinase 3 (Homo sapiens) (UniProt Q9H422); assay: Inhibition of human recombinant HIPK3 at 40 nM in presence of ATP by radiometric assay relative to control
[2] = target: Serine/threonine-protein kinase PAK 5 (Homo sapiens) (UniProt Q9P286); assay: Inhibition of human recombinant PAK5 at 40 nM related to control ULK1
[3] = target: Serine/threonine-protein kinase pim-2 (Homo sapiens) (UniProt Q9P1W9); assay: Inhibition of human recombinant PIM2 at 40 nM related to control ULK1
[4] = target: T1, Cytoplasmic tyrosine-protein kinase BMX (Homo sapiens) (UniProt P51813); assay: Inhibition of human recombinant BMX at 15 nM in presence of ATP by radiometric assay relative to control
T1 sequence (whole entry): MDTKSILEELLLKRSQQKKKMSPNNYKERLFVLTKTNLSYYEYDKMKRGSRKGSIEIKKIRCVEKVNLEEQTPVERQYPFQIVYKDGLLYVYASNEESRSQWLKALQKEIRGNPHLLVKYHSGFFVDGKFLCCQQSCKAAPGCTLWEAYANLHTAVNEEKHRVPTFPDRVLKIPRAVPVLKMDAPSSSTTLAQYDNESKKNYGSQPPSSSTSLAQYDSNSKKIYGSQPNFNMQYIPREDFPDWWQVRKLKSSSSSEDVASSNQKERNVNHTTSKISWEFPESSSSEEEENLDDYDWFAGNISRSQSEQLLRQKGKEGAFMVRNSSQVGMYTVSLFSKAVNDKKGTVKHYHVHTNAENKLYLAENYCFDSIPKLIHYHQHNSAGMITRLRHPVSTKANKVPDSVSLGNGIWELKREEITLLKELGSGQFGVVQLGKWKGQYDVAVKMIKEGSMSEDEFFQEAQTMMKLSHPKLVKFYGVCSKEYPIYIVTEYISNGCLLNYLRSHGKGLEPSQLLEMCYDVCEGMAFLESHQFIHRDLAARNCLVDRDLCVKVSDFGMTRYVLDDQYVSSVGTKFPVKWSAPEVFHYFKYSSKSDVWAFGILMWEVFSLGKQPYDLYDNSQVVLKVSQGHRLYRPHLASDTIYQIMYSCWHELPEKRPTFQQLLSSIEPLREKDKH
Method in brief: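 Part of a radiometric in vitro activity panel of 327 recombinant human kinases. Each kinase was tested in duplicate at one inhibitor concentration. Activity remaining was expressed as a percentage of the vehicle control, and percent inhibition was taken as 100 minus that value.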

[5] = target: T2, Serine/threonine-protein kinase Nek9 (Homo sapiens) (UniProt Q8TD19); assay: Inhibition of human recombinant NEK9 at 15 nM in presence of ATP by radiometric assay relative to control
T2 sequence (whole entry): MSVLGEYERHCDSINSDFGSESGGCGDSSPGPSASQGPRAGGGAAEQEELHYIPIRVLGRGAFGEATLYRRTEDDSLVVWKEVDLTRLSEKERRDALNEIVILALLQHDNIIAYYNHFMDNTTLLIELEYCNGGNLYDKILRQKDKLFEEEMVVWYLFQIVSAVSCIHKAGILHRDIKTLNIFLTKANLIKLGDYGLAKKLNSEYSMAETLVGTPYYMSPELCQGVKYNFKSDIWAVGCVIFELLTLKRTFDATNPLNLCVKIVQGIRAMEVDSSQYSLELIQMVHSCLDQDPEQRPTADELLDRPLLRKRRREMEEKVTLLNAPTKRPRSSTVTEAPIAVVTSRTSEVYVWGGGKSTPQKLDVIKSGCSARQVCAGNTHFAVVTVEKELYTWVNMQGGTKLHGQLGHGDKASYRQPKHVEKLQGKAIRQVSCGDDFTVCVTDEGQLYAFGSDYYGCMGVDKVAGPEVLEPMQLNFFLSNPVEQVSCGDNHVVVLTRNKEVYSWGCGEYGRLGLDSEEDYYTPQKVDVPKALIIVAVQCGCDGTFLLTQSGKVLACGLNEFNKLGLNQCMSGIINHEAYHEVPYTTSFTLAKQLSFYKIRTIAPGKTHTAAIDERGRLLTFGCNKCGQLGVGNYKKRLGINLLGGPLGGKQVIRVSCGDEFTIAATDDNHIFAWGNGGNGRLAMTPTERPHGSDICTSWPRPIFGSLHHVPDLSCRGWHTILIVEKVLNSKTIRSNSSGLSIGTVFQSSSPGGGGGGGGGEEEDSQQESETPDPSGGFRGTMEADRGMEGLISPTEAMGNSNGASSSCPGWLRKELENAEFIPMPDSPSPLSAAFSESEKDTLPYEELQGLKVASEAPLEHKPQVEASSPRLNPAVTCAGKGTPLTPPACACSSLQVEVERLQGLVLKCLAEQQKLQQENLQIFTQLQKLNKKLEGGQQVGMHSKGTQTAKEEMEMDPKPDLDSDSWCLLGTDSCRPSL

[6] = target: High affinity nerve growth factor receptor (Homo sapiens) (UniProt P04629); assay: Inhibition of human recombinant TRKA at 15 nM in presence of ATP by radiometric assay relative to control
[7] = target: Tau-tubulin kinase 1 (Homo sapiens) (UniProt Q5TCY1); assay: Inhibition of human recombinant TTBK1 at 15 nM related to control ULK1
[8] = target: T3, Testis-specific serine/threonine-protein kinase 1 (Homo sapiens) (UniProt Q9BXA7); assay: Inhibition of human recombinant TSSK1 at 500 nM in presence of ATP by radiometric assay relative to control
T3 sequence (whole entry): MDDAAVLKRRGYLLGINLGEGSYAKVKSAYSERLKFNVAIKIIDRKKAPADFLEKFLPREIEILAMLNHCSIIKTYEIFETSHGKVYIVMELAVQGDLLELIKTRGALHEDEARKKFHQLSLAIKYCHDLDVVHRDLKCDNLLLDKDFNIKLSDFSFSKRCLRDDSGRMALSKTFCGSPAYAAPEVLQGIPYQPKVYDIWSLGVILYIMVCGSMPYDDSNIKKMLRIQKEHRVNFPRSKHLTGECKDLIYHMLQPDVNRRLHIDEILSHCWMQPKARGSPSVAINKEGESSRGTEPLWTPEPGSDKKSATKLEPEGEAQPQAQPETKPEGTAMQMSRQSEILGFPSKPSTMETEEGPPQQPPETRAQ

[9] = target: Insulin receptor (Homo sapiens) (UniProt P06213); assay: Inhibition of human recombinant INSR at 500 nM related to control ULK1
[10] = target: Myosin light chain kinase, smooth muscle (Homo sapiens) (UniProt Q15746); assay: Inhibition of human recombinant smMLCK at 500 nM related to control ULK1
Myosin light chain kinase, smooth muscle (Homo sapiens), sequence (Q15746 whole entry): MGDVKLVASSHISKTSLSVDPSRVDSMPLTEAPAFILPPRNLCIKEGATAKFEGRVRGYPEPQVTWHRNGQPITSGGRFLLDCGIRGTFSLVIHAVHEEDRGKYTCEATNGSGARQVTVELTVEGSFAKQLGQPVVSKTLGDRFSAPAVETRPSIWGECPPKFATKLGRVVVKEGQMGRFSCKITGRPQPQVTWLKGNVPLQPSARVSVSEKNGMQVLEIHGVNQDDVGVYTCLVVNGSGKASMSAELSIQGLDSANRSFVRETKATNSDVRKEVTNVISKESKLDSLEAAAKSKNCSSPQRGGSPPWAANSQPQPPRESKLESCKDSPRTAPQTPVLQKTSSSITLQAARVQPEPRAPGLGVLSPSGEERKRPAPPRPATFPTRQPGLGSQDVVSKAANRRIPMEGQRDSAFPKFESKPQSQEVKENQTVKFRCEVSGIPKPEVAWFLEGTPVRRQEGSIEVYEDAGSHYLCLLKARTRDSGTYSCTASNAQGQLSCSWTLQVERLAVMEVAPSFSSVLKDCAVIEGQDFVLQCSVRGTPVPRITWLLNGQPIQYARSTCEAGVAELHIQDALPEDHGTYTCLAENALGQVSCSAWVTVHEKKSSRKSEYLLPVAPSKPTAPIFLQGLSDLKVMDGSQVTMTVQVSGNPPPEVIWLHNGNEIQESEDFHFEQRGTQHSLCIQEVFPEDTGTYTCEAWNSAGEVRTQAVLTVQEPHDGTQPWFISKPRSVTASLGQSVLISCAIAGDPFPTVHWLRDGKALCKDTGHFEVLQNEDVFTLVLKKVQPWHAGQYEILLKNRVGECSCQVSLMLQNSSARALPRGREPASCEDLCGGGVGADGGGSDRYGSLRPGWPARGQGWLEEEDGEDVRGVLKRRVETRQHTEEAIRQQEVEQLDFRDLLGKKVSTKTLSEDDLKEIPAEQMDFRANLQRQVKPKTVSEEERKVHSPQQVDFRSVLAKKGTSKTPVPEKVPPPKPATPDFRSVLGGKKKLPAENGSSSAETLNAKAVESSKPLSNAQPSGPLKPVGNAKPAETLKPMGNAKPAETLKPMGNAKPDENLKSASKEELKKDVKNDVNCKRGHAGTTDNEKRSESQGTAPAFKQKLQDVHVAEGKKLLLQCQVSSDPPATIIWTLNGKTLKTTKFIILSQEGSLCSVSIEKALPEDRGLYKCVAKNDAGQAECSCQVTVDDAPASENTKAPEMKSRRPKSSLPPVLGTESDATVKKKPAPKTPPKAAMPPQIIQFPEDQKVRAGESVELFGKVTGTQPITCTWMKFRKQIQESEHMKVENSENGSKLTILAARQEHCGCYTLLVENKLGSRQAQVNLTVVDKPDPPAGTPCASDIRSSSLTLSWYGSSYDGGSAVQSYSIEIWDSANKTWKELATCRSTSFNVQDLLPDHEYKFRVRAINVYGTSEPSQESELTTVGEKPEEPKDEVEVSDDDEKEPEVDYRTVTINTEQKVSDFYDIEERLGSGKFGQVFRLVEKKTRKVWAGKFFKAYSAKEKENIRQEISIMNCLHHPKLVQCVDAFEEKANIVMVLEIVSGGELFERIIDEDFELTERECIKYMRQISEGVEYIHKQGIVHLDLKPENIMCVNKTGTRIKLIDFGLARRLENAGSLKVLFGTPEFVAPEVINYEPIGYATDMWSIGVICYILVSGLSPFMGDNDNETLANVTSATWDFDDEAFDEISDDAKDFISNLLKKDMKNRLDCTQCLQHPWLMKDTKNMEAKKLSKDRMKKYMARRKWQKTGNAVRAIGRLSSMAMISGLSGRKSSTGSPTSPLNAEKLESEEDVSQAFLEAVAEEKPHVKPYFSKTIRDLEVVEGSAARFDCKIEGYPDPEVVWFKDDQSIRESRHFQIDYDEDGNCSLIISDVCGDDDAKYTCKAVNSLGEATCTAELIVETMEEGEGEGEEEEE

Serine/threonine-protein kinase PAK 5 (Homo sapiens), sequence (Q9P286 whole entry, looked up): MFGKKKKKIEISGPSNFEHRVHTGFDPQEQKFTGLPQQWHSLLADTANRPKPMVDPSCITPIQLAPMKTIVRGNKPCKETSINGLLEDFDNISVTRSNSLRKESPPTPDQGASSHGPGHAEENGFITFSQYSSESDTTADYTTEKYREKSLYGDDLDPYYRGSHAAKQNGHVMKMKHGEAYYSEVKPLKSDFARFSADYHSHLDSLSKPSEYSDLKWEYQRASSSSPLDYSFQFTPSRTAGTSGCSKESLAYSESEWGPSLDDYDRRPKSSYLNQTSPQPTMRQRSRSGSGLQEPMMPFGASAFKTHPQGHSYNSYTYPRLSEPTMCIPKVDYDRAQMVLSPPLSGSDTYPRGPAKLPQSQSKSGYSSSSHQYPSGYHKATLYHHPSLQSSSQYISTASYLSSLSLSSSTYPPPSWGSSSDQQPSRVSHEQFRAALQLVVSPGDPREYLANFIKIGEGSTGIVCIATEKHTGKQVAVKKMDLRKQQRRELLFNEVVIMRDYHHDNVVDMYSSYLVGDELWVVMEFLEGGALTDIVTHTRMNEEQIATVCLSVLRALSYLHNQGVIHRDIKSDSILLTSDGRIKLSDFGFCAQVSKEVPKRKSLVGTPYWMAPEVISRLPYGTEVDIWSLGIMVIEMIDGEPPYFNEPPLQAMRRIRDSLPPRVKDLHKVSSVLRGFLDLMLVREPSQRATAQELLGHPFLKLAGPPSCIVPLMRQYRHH
Homeodomain-interacting protein kinase 3 (Homo sapiens), sequence (Q9H422 whole entry, looked up): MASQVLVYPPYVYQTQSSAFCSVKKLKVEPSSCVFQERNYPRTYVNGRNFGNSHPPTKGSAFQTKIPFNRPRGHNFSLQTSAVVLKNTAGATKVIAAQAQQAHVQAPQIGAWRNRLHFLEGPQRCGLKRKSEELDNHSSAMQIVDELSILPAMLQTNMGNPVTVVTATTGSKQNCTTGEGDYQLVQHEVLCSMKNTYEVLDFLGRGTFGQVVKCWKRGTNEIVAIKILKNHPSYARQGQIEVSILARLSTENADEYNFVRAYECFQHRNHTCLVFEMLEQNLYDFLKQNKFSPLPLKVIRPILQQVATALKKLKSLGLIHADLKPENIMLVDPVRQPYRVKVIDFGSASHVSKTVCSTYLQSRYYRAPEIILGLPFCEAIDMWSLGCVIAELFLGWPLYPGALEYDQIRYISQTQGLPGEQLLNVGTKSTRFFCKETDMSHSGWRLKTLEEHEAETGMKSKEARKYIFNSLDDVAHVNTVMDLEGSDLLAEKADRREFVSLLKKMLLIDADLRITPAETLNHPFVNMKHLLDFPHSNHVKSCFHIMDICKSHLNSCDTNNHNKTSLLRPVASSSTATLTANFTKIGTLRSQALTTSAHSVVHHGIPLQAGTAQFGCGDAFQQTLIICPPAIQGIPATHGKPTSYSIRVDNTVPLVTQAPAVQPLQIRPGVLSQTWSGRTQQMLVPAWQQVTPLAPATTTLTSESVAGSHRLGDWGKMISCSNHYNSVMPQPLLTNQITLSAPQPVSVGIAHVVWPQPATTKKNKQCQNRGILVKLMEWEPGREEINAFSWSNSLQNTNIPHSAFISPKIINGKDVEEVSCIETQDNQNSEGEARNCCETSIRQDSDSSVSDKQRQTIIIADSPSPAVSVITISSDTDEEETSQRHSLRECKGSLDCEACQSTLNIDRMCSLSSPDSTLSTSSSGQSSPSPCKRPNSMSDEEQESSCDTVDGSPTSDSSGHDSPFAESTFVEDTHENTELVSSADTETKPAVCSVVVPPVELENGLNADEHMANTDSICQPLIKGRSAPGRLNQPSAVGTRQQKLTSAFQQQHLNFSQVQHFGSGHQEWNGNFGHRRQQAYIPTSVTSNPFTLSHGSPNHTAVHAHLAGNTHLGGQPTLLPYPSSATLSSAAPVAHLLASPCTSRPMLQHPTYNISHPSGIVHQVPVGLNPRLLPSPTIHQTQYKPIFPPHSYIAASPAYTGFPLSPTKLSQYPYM
Serine/threonine-protein kinase pim-2 (Homo sapiens), sequence (Q9P1W9 whole entry, looked up): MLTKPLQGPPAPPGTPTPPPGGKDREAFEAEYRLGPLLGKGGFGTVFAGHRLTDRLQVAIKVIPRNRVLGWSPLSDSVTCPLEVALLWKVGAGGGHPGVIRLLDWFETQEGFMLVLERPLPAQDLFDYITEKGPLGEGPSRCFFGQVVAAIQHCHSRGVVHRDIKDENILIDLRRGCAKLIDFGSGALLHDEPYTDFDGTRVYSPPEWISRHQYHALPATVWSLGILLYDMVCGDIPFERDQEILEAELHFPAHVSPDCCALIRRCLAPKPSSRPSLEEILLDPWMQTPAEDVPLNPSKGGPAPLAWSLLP
High affinity nerve growth factor receptor (Homo sapiens), sequence (P04629 33-796 limits assumed): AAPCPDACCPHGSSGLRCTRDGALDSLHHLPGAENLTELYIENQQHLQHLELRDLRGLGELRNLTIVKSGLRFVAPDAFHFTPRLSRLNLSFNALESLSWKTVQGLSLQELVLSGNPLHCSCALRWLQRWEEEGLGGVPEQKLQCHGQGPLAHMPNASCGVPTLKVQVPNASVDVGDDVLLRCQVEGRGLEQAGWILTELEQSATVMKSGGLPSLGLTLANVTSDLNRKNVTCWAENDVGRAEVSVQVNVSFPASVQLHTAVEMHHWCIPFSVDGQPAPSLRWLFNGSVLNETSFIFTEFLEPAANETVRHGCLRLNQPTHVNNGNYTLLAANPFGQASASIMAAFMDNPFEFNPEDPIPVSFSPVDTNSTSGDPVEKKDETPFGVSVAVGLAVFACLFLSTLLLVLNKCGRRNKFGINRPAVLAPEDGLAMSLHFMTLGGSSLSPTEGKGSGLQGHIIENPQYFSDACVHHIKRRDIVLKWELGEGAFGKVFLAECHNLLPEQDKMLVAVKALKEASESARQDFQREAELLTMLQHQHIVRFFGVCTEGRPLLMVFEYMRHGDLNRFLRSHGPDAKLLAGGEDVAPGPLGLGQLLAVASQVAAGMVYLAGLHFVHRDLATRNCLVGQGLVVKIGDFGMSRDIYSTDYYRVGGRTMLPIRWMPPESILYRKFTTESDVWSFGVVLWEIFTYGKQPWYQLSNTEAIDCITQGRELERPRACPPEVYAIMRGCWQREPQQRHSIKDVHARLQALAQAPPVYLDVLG

For O=C(N[C@@H](C1CC1)C(F)(F)F)c1cc(-c2cnn3cc(-c4ccc(F)cc4)cnc23)cs1, the inhibition [1] was 5%, the fold change (FC) [2] was 0 and the fold change (FC) [3] was 0.04.
With CC(C)[C@H](NC(=O)c1cc(-c2cnn3cc(-c4ccc(OCCN5CCCCC5)cc4)cnc23)cs1)C(F)(F)F the inhibition [4] was 6%, the inhibition [5] was 22% and the inhibition [6] was 0%. It also gave a fold change (FC) [7] of 0.
In the case of CNC(=O)c1ccccc1Oc1nc(Nc2cc(OC)c(OC)c(OC)c2)ncc1Br, the inhibition [8] is reported as 0%, the fold change (FC) [9] is reported as 0 and the fold change (FC) [10] is reported as 0.07.
